For orientation: Tm means the temperature at the midpoint of the melting transition. As a reminder, the IC50 is the concentration that inhibits the measured activity by half. As a reminder, the inhibition in vivo is the change of the read-out against control, counted positive when it falls.

1 compound from ChEMBL document CHEMBL5338743, “Identification of a Selective SCoR2 Inhibitor That Protects Against Acute Kidney Injury” (J Med Chem, 2023) can be followed below.

Calls of active or inactive are those of the source. The rule behind the calls is not given here.

In series [1] the target is T1, Aldo-keto reductase family 1 member A1 (Homo sapiens) (UniProt P14550).
T1 sequence (whole entry): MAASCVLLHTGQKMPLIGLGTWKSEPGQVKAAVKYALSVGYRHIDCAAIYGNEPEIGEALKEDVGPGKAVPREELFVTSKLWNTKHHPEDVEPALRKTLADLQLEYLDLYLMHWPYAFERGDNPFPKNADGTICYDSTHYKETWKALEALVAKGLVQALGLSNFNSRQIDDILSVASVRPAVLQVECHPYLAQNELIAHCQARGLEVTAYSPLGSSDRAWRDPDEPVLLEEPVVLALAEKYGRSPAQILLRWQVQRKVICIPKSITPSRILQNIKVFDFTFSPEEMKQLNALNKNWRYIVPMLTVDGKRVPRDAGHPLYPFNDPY
Kind of series: Binding affinity to C-terminal 6His-tagged human recombinant SCoR2 AKR1A1 expressed in Escherichia coli BL21-CodonPlus competent cells assessed as thermal stability by measuring melting temperature at +/- 250 uM preincubated for 15 mins with NADPH followed by compound addition and measured after 30 mins by SYPRO orange dye based DSF analysis (reference value: 51.4 degreeC). In outline:
(§1)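 5 μM protein with or without 250 μM NADPH or NADP⁺ and 250 μM inhibitor; cofactor preincubated 15 min, then inhibitor 30 min at room temperature. 10X SYPRO Orange added; temperature ramped 25–70°C in 0.3°C steps. DMSO-matched controls (1%); duplicates.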

Series [2] deals with Mus musculus. Kind of series: In vivo inhibition of SCoR2 in C57BL/6J mouse assessed as reduction in SNO-CoA metabolic activity in liver at 120 mg/kg body weight, ip administered as single dose into abdomen measured after 18 hrs. In kind it is functional, organism-based. An outline of the steps:
(§2)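 Single i.p. injection into the mouse abdomen, DMSO vehicle; organs collected 18 h later. Tissues homogenized in 50 mM phosphate pH 7.0, 150 mM NaCl, EDTA/DTPA, then clarified; lysate started reactions with 200 μM SNO-CoA and 100 μM NADPH, 2 min, NADPH loss monitored, in triplicate. Compared with vehicle and SCoR2−/− kidneys.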

Series [3] deals with Mus musculus. Kind of series: In vivo inhibition of SCoR2 in C57BL/6J mouse assessed as reduction in SNO-CoA metabolic activity in brain at 120 mg/kg body weight, ip administered as single dose into abdomen measured after 18 hrs. The class given is functional, organism-based. An outline of the steps: as §2
Series [4] is described as follows: Renal toxicity in mouse assessed as effect on anatomy of medulla at 120 mg/kg, ip treated for 18 hrs under basal conditions by H and E staining based analysis. In kind it is organism-based. The settings on record: in vivo. In outline: (§3)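 Sham-operated mice given 120 mg/kg i.p. or vehicle; kidney cortex and medulla examined by H&E staining.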
Series [5] has as its system Mus musculus. Kind of series: In vivo inhibition of AKR1B1 in mouse assessed as reduction in methyl glyoxylate metabolic activity in kidneys at 120 mg/kg body weight, ip administered as single dose into abdomen measured after 18 hrs. In kind it is functional, organism-based.
The test system of series [6] is Mus musculus. Kind of series: In vivo inhibition of SCoR2 in C57BL/6J mouse assessed as reduction in SNO-CoA metabolic activity in heart at 120 mg/kg body weight, ip administered as single dose into abdomen measured after 18 hrs. In kind it is functional, organism-based. An outline of the steps: as §2
Series [7] has as its system Mus musculus. Kind of series: Protection against ischemia/reperfusion induced acute kidney injury in mouse assessed as reduction in serum creatinine level at 120 mg/kg, ip pretreated for 18 hrs followed by kidney injury surgery and measured after 24 hrs. In kind it is functional, organism-based. The settings on record: time 42.0 hrs. An outline of the steps:
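Male mice (9–11 weeks, 25–28 g) given i.p. dose 18 h before ischemia–reperfusion AKI surgery under isoflurane; serum taken 24 h after reperfusion. Creatinine and BUN measured by a clinical laboratory; DMSO-treated controls.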

Series [8] deals with Aldo-keto reductase family 1 member B1 (Homo sapiens, UniProt P15121). The series is described as follows: Inhibition of C-terminal 6His-tagged human recombinant AKR1B1 expressed in Escherichia coli BL21-CodonPlus competent cells using methyl glyoxylate as substrate incubated for 2 mins in presence of NADPH. In outline:
(§4)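 Purified enzyme at 200 nM (SCoR2 with 100 μM SNO-CoA; AKR1B1 with 100 μM methylglyoxylate) in 50 mM phosphate pH 7.0 with serial inhibitor dilutions; started with 100 μM NADPH, 2 min. Rate from 340 nm decrease, normalized to 20 nM protein activity; IC50 fitted, n=3. Selectivity taken as AKR1B1/SCoR2 IC50 ratio.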

For series [9], the target named is T2, Aldo-keto reductase family 1 member A1 (Homo sapiens, UniProt P14550).
T2 sequence (P14550 whole entry): T1 sequence (whole entry)
Kind of series: Inhibition of C-terminal 6His-tagged human recombinant SCoR2 AKR1A1 expressed in Escherichia coli BL21-CodonPlus competent cells using SNO-CoA as substrate incubated for 2 mins in presence of NADPH. In outline: as §4

For the next series, the system named is Kidney. The series is described as follows: Effect on SCoR2 protein expression in kidney of ischemia/reperfusion induced acute kidney injury mouse model at 120 mg/kg, ip pretreated for 18 hrs followed by kidney injury surgery and measured after 24 hrs by Western blot analysis. The class given is functional, organism-based. The settings on record: time 42.0 hrs. An outline of the steps: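 Mice given 120 mg/kg i.p. 18 h before I/R surgery; kidneys collected 24 h post-surgery. SCoR2 protein measured by western blot (4–20% gels, overnight primary antibody at 4°C, HRP secondary, ECL) and quantified; n=6, DMSO controls.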

Series [10] deals with Mus musculus. The series is described as follows: Protection against ischemia/reperfusion induced acute kidney injury in mouse assessed as reduction in sloughed debris in the tubular lumen at 120 mg/kg, ip pretreated for 18 hrs followed by kidney injury surgery and measured after 24 hrs by H and E staining based analysis. The class given is functional, organism-based. The settings on record: time 42.0 hrs. An outline of the steps: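 Mice dosed i.p. 120 mg/kg 18 h before I/R surgery, kidneys harvested 24 h later, H&E-stained. Tubular lysis, brush-border loss and luminal debris scored 0–2 over more than five fields per animal; n=5 mice per group, vehicle controls.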

In series [11] the target is T1, Aldo-keto reductase family 1 member A1 (Homo sapiens). Kind of series: Binding affinity to C-terminal 6His-tagged human recombinant SCoR2 AKR1A1 expressed in Escherichia coli BL21-CodonPlus competent cells assessed as melting temperature at +/- 250 uM incubated for 45 mins by SYPRO orange dye based DSF analysis (reference value: 48.3 degreeC). In outline: as §1
On the technique in general: Differential scanning fluorimetry follows unfolding on heating by fluorescence.

Series [12] shares this target. Kind of series: Binding affinity to C-terminal 6His-tagged human recombinant SCoR2 AKR1A1 expressed in Escherichia coli BL21-CodonPlus competent cells assessed as thermal stability by measuring melting temperature at +/- 250 uM preincubated for 15 mins with NADP+ followed by compound addition and measured after 30 mins by SYPRO orange dye based DSF analysis (reference value: 51.4 degreeC). An outline of the steps: as §1

Series [13] in a line: Renal toxicity in mouse assessed as effect on anatomy of cortex at 120 mg/kg, ip treated for 18 hrs under basal conditions by H and E staining based analysis. The settings on record: in vivo. In kind it is organism-based. An outline of the steps: as §3
A short description of series [14]: In vivo inhibition of SCoR2 in ischemia/reperfusion induced acute kidney injury mouse model assessed as reduction in SNO-CoA metabolic activity in kidneys at 120 mg/kg, ip pretreated for 18 hrs followed by kidney injury surgery and measured after 24 hrs relative to control. The settings on record: time 42 hrs. In kind it is functional. An outline of the steps:
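Male mice (9–11 weeks, 25–28 g) dosed i.p. 18 h before renal ischemia–reperfusion surgery under isoflurane; kidneys taken 24 h after reperfusion. Kidney lysate SNO-CoA reductase activity measured with 200 μM SNO-CoA, 100 μM NADPH, 2 min, triplicate assays; DMSO-treated controls.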

The subject of series [15] is Mus musculus. Kind of series: In vivo inhibition of SCoR2 in C57BL/6J mouse assessed as reduction in SNO-CoA metabolic activity in lung at 120 mg/kg body weight, ip administered as single dose into abdomen measured after 18 hrs. In kind it is functional, organism-based. An outline of the steps: as §2

Consider `O=C1NC(=O)C2(N1)c1ccccc1-c1ccc(C3CC3)cc12` (stereo unspecified), for which the melting temperature (Tm) in [1] was determined as 53.4 °C; in [11], 46.6 °C; in [12] it was 54.4 °C. Further, the inhibition entry in the series on Mus musculus [2], in the series with Mus musculus [6] and with Mus musculus [15] was “Active” in each case. Moreover, the inhibition result with Mus musculus [3] and in the series on Mus musculus [5] was “inactive” throughout. The Activity entry in [4] and in [13] was “Non-Toxic” throughout. Also, the outcome in the series with Mus musculus [7] and with Mus musculus [10] was Active. The IC50 in [8] was determined as 903 nM; in series [9] it was 93 nM. In the series with Kidney, the result was inactive. Moreover, the inhibition in vivo at 120 mg/kg in [14] was 80%.
